ChEMBL document CHEMBL4002589, “Tri- and Tetrasubstituted Pyridinylimidazoles as Covalent Inhibitors of c-Jun N-Terminal Kinase 3” (J Med Chem, 2017)

Key:
[1] = target: Casein kinase I isoform gamma-3 (Homo sapiens) (UniProt Q9Y6M4); assay: Inhibition of CK1 gamma3 (unknown origin) assessed as residual activity at 1 uM relative to control
How it was run: (§1)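 Each inhibitor is tested at a single concentration, 1 µM or 0.5 µM depending on the compound. Results are reported as residual kinase activity.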

[2] = target: T1, Serine/threonine-protein kinase TAO2 (Homo sapiens) (UniProt Q9UL54); assay: Inhibition of TAOK2 (unknown origin) assessed as residual activity at 1 uM relative to control; how it was run: as §1
T1 sequence (whole entry): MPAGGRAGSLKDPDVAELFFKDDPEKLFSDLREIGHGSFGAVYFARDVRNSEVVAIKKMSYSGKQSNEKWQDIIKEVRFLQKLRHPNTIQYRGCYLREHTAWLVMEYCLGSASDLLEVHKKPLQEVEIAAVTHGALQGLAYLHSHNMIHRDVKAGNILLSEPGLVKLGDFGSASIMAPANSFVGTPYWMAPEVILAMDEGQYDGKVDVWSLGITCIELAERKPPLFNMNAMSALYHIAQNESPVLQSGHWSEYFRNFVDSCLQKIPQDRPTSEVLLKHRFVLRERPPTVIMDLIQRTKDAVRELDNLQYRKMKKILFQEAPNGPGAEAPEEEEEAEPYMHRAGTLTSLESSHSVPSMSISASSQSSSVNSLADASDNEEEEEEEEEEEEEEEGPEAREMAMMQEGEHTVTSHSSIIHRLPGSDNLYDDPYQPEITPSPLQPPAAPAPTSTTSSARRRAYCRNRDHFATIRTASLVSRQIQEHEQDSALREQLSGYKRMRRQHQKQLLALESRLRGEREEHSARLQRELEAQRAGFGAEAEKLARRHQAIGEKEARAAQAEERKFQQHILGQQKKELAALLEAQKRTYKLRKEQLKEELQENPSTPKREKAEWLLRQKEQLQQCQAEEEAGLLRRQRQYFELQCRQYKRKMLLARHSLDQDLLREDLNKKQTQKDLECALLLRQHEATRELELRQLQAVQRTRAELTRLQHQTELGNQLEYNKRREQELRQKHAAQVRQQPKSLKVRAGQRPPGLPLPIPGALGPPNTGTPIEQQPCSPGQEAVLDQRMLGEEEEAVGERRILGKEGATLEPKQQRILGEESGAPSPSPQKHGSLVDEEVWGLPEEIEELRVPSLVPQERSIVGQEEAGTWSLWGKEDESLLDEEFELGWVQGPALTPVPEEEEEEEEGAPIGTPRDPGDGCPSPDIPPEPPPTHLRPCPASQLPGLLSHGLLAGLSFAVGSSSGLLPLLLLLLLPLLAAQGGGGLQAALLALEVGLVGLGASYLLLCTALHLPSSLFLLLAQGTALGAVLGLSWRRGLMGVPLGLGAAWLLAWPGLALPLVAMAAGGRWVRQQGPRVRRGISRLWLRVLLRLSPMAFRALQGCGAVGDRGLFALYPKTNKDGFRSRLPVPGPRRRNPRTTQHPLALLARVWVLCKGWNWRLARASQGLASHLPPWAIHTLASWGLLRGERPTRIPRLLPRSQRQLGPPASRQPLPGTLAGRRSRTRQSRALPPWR

[3] = target: T2, Serine/threonine-protein kinase D3 (Homo sapiens) (UniProt O94806); assay: Inhibition of human PKC-nu (3 to 890 residues) expressed in Sf9 cells assessed as residual activity at 1 uM relative to control; how it was run: as §1
T2 sequence (whole entry): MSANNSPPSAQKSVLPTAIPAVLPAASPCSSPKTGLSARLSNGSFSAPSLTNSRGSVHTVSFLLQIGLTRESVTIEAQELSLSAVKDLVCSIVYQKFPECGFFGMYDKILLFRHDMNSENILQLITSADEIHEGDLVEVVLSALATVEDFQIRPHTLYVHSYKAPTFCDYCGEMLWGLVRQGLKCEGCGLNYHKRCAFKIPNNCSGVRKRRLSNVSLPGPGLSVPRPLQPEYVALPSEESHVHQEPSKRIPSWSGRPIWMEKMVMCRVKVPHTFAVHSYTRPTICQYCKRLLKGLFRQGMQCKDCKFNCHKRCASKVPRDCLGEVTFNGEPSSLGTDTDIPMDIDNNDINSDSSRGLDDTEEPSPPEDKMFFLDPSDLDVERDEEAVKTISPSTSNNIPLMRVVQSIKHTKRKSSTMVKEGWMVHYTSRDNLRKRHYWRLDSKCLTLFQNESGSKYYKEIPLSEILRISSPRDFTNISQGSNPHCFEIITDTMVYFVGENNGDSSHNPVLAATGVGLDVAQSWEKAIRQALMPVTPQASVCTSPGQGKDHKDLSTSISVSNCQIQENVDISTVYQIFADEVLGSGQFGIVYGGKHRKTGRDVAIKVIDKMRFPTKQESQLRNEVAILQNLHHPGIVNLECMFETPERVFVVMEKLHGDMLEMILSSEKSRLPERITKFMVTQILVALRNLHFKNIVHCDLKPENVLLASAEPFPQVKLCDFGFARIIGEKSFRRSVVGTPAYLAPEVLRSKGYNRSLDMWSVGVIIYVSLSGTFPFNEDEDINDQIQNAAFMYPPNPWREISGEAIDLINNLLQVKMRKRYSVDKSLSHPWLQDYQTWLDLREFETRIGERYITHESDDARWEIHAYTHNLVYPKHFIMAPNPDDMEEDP

Measured: Activity

Casein kinase I isoform gamma-3 (Homo sapiens), sequence (Q9Y6M4 whole entry, looked up, canonical isoform): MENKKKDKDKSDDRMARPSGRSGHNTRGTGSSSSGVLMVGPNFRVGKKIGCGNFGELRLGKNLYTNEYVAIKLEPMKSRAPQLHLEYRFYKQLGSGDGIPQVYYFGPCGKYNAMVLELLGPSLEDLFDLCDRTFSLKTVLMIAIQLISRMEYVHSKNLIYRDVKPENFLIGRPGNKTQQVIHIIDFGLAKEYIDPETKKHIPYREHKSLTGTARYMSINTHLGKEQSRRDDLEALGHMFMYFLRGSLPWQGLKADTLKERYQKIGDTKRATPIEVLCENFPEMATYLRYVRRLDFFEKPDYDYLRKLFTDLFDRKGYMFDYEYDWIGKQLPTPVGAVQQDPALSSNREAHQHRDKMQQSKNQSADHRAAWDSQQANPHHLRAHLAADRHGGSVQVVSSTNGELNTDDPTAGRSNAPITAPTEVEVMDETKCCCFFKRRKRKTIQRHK

C=CC(=O)Nc1cccc(C(=O)Nc2ccc(Nc3cc(-c4[nH]c(SC)nc4C)ccn3)cc2)c1
10 to 29%: all assays above
